Assay results taken from ChEMBL document CHEMBL5108039, “Piperazine tethered bergenin heterocyclic hybrids: design, synthesis, anticancer activity, and molecular docking studies” (RSC Med Chem, 2022).

How the values were obtained:
[1] = test system: HCT-15; experiment: Cytotoxicity against human HCT-15 cells assessed as cell growth inhibition; format: functional, cell-based
In short: (§1)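 Compounds were dissolved in sterile DMSO as 10 mg ml−1 stocks and tested for in vitro growth inhibition of human cancer cell lines. Doxorubicin was the standard drug and DMSO (0.01%) the vehicle control. IC50 values are reported as means.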

[2] = test system: CAL-27; experiment: Cytotoxicity against human CAL-27 cells assessed as cell growth inhibition; format: functional, cell-based; in short: as §1
[3] = test system: SCC-9; experiment: Cytotoxicity against human SCC-9 cells assessed as cell growth inhibition; format: functional, cell-based; in short: as §1
[4] = test system: A549; experiment: Cytotoxicity against human A549 cells assessed as cell growth inhibition; format: functional, cell-based
In short: (§2)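 Compounds were dissolved in sterile DMSO as 10 mg ml−1 stocks and tested in vitro for cytotoxicity in a cell-line panel, with DMSO (0.01%) as vehicle control and doxorubicin as standard. Mean IC50 values were reported, and the normal lung epithelial cells were tested up to 100 μM.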

[5] = test system: MCF7; experiment: Cytotoxicity against human MCF7 cells assessed as cell growth inhibition; format: functional, cell-based; in short: as §1
[6] = Cytotoxicity against human BEAS-2B cells assessed as cell growth inhibition; format: toxicity, cell-based; in short: as §2
[7] = test system: CAL-27; experiment: Cell cycle arrest in human CAL-27 cells assessed as accumulation at G0/G1 phase at 31.5 uM incubated for 24 hrs by flow cytometry (reference value: 77.6 %); format: functional
[8] = test system: CAL-27; experiment: Cell cycle arrest in human CAL-27 cells assessed as accumulation at G0/G1 phase at 63 uM incubated for 24 hrs by flow cytometry (reference value: 77.6 %); format: functional
[9] = test system: CAL-27; experiment: Cell cycle arrest in human CAL-27 cells assessed as accumulation at S phase at 31.5 uM incubated for 24 hrs by flow cytometry (reference value: 3.6 %); format: functional
[10] = test system: CAL-27; experiment: Cell cycle arrest in human CAL-27 cells assessed as accumulation at S phase at 63 uM incubated for 24 hrs by flow cytometry (reference value: 3.6 %); format: functional
[11] = test system: CAL-27; experiment: Cell cycle arrest in human CAL-27 cells assessed as accumulation at G2/M phase at 31.5 uM incubated for 24 hrs by flow cytometry (reference value: 11.9 %); format: functional
[12] = test system: CAL-27; experiment: Cell cycle arrest in human CAL-27 cells assessed as accumulation at G2/M phase at 63 uM incubated for 24 hrs by flow cytometry (reference value: 11.9 %); format: functional
[13] = test system: SCC-9; experiment: Cell cycle arrest in human SCC-9 cells assessed as accumulation at G0/G1 phase at 46 uM incubated for 24 hrs by flow cytometry (reference value: 70.8 %); format: functional
[14] = test system: SCC-9; experiment: Cell cycle arrest in human SCC-9 cells assessed as accumulation at G0/G1 phase at 92 uM incubated for 24 hrs by flow cytometry (reference value: 70.8 %); format: functional
[15] = test system: SCC-9; experiment: Cell cycle arrest in human SCC-9 cells assessed as accumulation at S phase at 46 uM incubated for 24 hrs by flow cytometry (reference value: 14.4 %); format: functional
[16] = test system: SCC-9; experiment: Cell cycle arrest in human SCC-9 cells assessed as accumulation at S phase at 92 uM incubated for 24 hrs by flow cytometry (reference value: 14.4 %); format: functional
[17] = test system: SCC-9; experiment: Cell cycle arrest in human SCC-9 cells assessed as accumulation at G2/M phase at 46 uM incubated for 24 hrs by flow cytometry (reference value: 14.2 %); format: functional
[18] = test system: SCC-9; experiment: Cell cycle arrest in human SCC-9 cells assessed as accumulation at G2/M phase at 92 uM incubated for 24 hrs by flow cytometry (reference value: 14.2 %); format: functional
[19] = test system: CAL-27; experiment: Induction of apoptosis in human CAL-27 cells assessed as live cells at 31.5 uM incubated for 24 hrs by Annexin V-FITC/PI staining based flow cytometric analysis (reference value: 99.8 %); format: functional
In short: (§3)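 CAL27 cells were treated with vehicle, doxorubicin or test compounds at 10–63 μM, and apoptosis was assessed by annexin V–FITC/PI staining with flow cytometry. Cells were scored as live, early apoptotic, late apoptotic or necrotic. The vehicle was DMSO (0.01%).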

[20] = test system: CAL-27; experiment: Induction of apoptosis in human CAL-27 cells assessed as early apoptotic cells at 31.5 uM incubated for 24 hrs by Annexin V-FITC/PI staining based flow cytometric analysis (reference value: 0.1 %); format: functional; in short: as §3
[21] = test system: CAL-27; experiment: Induction of apoptosis in human CAL-27 cells assessed as late apoptotic cells at 31.5 uM incubated for 24 hrs by Annexin V-FITC/PI staining based flow cytometric analysis (reference value: 0.1 %); format: functional; in short: as §3
[22] = test system: CAL-27; experiment: Induction of apoptosis in human CAL-27 cells assessed as necrotic cells at 31.5 uM incubated for 24 hrs by Annexin V-FITC/PI staining based flow cytometric analysis (reference value: 0.0 %); format: functional
[23] = test system: CAL-27; experiment: Induction of apoptosis in human CAL-27 cells assessed as live cells at 63 uM incubated for 24 hrs by Annexin V-FITC/PI staining based flow cytometric analysis (reference value: 99.8 %); format: functional; in short: as §3
[24] = test system: CAL-27; experiment: Induction of apoptosis in human CAL-27 cells assessed as early apoptotic cells at 63 uM incubated for 24 hrs by Annexin V-FITC/PI staining based flow cytometric analysis (reference value: 0.1 %); format: functional; in short: as §3
[25] = test system: CAL-27; experiment: Induction of apoptosis in human CAL-27 cells assessed as late apoptotic cells at 63 uM incubated for 24 hrs by Annexin V-FITC/PI staining based flow cytometric analysis (reference value: 0.1 %); format: functional; in short: as §3
[26] = test system: CAL-27; experiment: Induction of apoptosis in human CAL-27 cells assessed as necrotic cells at 63 uM incubated for 24 hrs by Annexin V-FITC/PI staining based flow cytometric analysis (reference value: 0.0 %); format: functional
[27] = test system: SCC-9; experiment: Induction of apoptosis in human SCC-9 cells assessed as live cells at 46 uM incubated for 24 hrs by Annexin V-FITC/PI staining based flow cytometric analysis (reference value: 95.7 %); format: functional
[28] = test system: SCC-9; experiment: Induction of apoptosis in human SCC-9 cells assessed as early apoptotic cells at 46 uM incubated for 24 hrs by Annexin V-FITC/PI staining based flow cytometric analysis (reference value: 2.8 %); format: functional
[29] = test system: SCC-9; experiment: Induction of apoptosis in human SCC-9 cells assessed as late apoptotic cells at 46 uM incubated for 24 hrs by Annexin V-FITC/PI staining based flow cytometric analysis (reference value: 1.4 %); format: functional
[30] = test system: SCC-9; experiment: Induction of apoptosis in human SCC-9 cells assessed as necrotic cells at 46 uM incubated for 24 hrs by Annexin V-FITC/PI staining based flow cytometric analysis (reference value: 0.1 %); format: functional
[31] = test system: SCC-9; experiment: Induction of apoptosis in human SCC-9 cells assessed as live cells at 92 uM incubated for 24 hrs by Annexin V-FITC/PI staining based flow cytometric analysis (reference value: 95.7 %); format: functional
[32] = test system: SCC-9; experiment: Induction of apoptosis in human SCC-9 cells assessed as early apoptotic cells at 92 uM incubated for 24 hrs by Annexin V-FITC/PI staining based flow cytometric analysis (reference value: 2.8 %); format: functional
[33] = test system: SCC-9; experiment: Induction of apoptosis in human SCC-9 cells assessed as late apoptotic cells at 92 uM incubated for 24 hrs by Annexin V-FITC/PI staining based flow cytometric analysis (reference value: 1.4 %); format: functional
[34] = test system: SCC-9; experiment: Induction of apoptosis in human SCC-9 cells assessed as necrotic cells at 92 uM incubated for 24 hrs by Annexin V-FITC/PI staining based flow cytometric analysis (reference value: 0.1 %); format: functional

In the case of COc1c(O)c(CN2CCN(CC(=O)Nc3nc4ccc(C)cc4s3)CC2)c2c(c1O)C1O[C@H](CO)[C@@H](O)[C@H](O)C1OC2=O (some centres undefined), the IC50 [1] is reported as > 100 µM, the IC50 [2] is reported as 63.7 µM and the IC50 [3] is reported as 91.9 µM. For the same compound, the IC50 [4] was 90.6 µM, the IC50 [5] was 74.5 µM and the IC50 [6] was > 100 µM. The Activity [7] was 85.4%, the Activity [8] was 82.1% and the Activity [9] was 3.7%. It also gave an Activity [10] of 3.2%, an Activity [11] of 11.5% and an Activity [12] of 15.3%. The Activity [13] was 76.9%, the Activity [14] was 85.7% and the Activity [15] was 11.3%. The Activity [16] was 4.9%, the Activity [17] was 11.7% and the Activity [18] was 9.4%. It also gave an Activity [19] of 89%, an Activity [20] of 8.3% and an Activity [21] of 2.6%. The Activity [22] was 0.4%, the Activity [23] was 81.1% and the Activity [24] was 11.7%. It also gave an Activity [25] of 4.2%, an Activity [26] of 3% and an Activity [27] of 38.2%. For the same compound, the Activity [28] was 9.4%, the Activity [29] was 14.7% and the Activity [30] was 37.6%. The Activity [31] was 53.5%, the Activity [32] was 7.5% and the Activity [33] was 12%. It also gave an Activity [34] of 27%.
